# Experimental data as given in ChEMBL document CHEMBL4145521, “Regioselective synthesis of 3,4-diaryl-5-unsubstituted isoxazoles, analogues of natural cytostatic combretastatin A4” (Eur J Med Chem, 2018).
# Tests used:
# Paracentrotus lividus [1] = assay: Antimitotic activity against Paracentrotus lividus embryo assessed as cleavage alteration measured at 2.5 hrs post fertilization by light microscopy; format: functional
# Procedure, shortened: (§1)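 Sea urchin eggs were fertilized with diluted sperm and cultured at room temperature in filtered seawater with paddle agitation (60 rpm), at up to 2000 embryos/mL. The effective threshold concentration causing cleavage alteration, death before hatching or full mitotic arrest was scored in duplicate.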
# Paracentrotus lividus [2] = assay: Antimitotic activity against Paracentrotus lividus embryo assessed as embryo spinning after 15 mins to 20 hrs by light microscopy; format: functional
# Procedure, shortened: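 Free-swimming blastulae from the same culture were used just after hatching (8–10 h post-fertilization). They were kept in filtered seawater at room temperature and exposed to 2-fold decreasing concentrations. Spinning at the well bottom instead of forward swimming was monitored from 15 min to 20 h under light microscopy. The effective threshold concentration was recorded from duplicates.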
# Paracentrotus lividus [3] = assay: Antimitotic activity against Paracentrotus lividus embryo assessed as cleavage arrest measured at 5.5 hrs post fertilization by light microscopy; format: functional; procedure, shortened: as §1
# Paracentrotus lividus [4] = assay: Toxicity in Paracentrotus lividus embryo assessed as embryo destruction at 2 to 4 uM by light microscopy; format: organism-based; conditions: in vivo
# Paracentrotus lividus [5] = assay: Toxicity in Paracentrotus lividus embryo assessed as embryo death at 2 to 4 uM by light microscopy; format: organism-based; conditions: in vivo
Structure (SMILES),EC (Paracentrotus lividus [1]),EC (Paracentrotus lividus [2]),EC (Paracentrotus lividus [3]),Activity (Paracentrotus lividus [4]),Activity (Paracentrotus lividus [5])
COc1ccc(-c2conc2-c2ccccc2)cc1,0.005 µM,0.1 µM,0.05 µM,–,–
COc1ccc(-c2nocc2-c2ccc(Cl)cc2)cc1,>4 µM,>4 µM,>4 µM,–,–
COc1ccc(-c2nocc2-c2ccc([N+](=O)[O-])cc2)cc1,>4 µM,>4 µM,>4 µM,–,–
COc1ccc(-c2noc(C(=O)O)c2-c2cc(OC)c(OC)c(OC)c2)cc1,0.2 µM,>5 µM,2 µM,–,–
COc1cc(-c2conc2-c2ccccc2)cc(OC)c1OC,4 µM,>4 µM,>4 µM,–,–
COc1cc(-c2c(-c3ccccc3)noc2C(=O)O)c(OC)c2c1OCO2,>4 µM,>4 µM,>4 µM,–,–
COc1ccc(/C(=C/c2cnn(C)c2)[N+](=O)[O-])cc1,2 µM,>4 µM,>4 µM,–,–
COc1ccc(-c2nocc2-c2cnn(C)c2)cc1,>4 µM,>4 µM,>4 µM,–,–
COc1ccc(/C=C(/c2ccccc2)[N+](=O)[O-])cc1,2 µM,4 µM,4 µM,–,–
COc1ccc(-c2nocc2-c2cccc(OC)c2)cc1,0.52 µM,>10 µM,4 µM,–,–
CCOC(=O)C1O[N+]([O-])=C(c2ccc(OC)cc2)C1c1cc(OC)c(OC)c(OC)c1 (centres undefined),>4 µM,>4 µM,>4 µM,–,–
COc1ccc(-c2noc(C(=O)O)c2-c2cc(OC)cc(OC)c2)cc1,20 µM,>40 µM,>40 µM,–,–
COc1cc(-c2conc2-c2ccccc2)c(OC)c2c1OCO2,2 µM,>4 µM,>4 µM,–,–
COc1ccc(/C(=C/c2cccs2)[N+](=O)[O-])cc1,0.2 µM,2 µM,2 µM,Toxic,Toxic
COc1ccc(-c2nocc2-c2cc(OC)cc(OC)c2)cc1,0.2 µM,>10 µM,2 µM,–,–
COc1ccc(-c2noc(C(=O)O)c2-c2ccc(Cl)cc2)cc1,>4 µM,>4 µM,>4 µM,–,–
CCOC(=O)C1O[N+]([O-])=C(c2ccc(OC)cc2)C1c1ccc([N+](=O)[O-])cc1 (centres undefined),>4 µM,>4 µM,>4 µM,–,–
COc1ccc(/C(=C/c2cc(OC)c(OC)c(OC)c2)[N+](=O)[O-])cc1,1 µM,>4 µM,4 µM,Toxic,Toxic
CCOC(=O)C1O[N+]([O-])=C(c2ccccc2)C1c1cc(OC)c2c(c1OC)OCO2 (centres undefined),>4 µM,>4 µM,>4 µM,–,–
COc1cc(/C=C(/c2ccccc2)[N+](=O)[O-])c(OC)c2c1OCO2,2 µM,1 µM,4 µM,Toxic,Toxic
COc1ccc(-c2noc(C(=O)O)c2-c2cccc(OC)c2)cc1,>4 µM,>4 µM,>4 µM,–,–
CCOC(=O)C1O[N+]([O-])=C(c2ccc(OC)cc2)C1c1cccc(OC)c1 (centres undefined),4 µM,>4 µM,>4 µM,–,–
CCOC(=O)C1O[N+]([O-])=C(c2ccc(OC)cc2)C1c1ccc(Cl)cc1 (centres undefined),>4 µM,>4 µM,>4 µM,–,–
COc1ccc(-c2nocc2-c2cccs2)cc1,0.5 µM,>4 µM,>4 µM,–,–
CCOC(=O)C1O[N+]([O-])=C(c2ccc(OC)cc2)C1c1cc(OC)cc(OC)c1 (centres undefined),>4 µM,>4 µM,>4 µM,–,–
COc1ccc(/C=C\c2cc(OC)c(OC)c(OC)c2)cc1O [COMBRETASTATIN A4],0.002 µM,0.05 µM,0.01 µM,–,–
